In this assay the target is T1, Beta-galactoside-binding lectin (Gallus gallus, UniProt P07583).
T1 sequence (P07583 whole entry): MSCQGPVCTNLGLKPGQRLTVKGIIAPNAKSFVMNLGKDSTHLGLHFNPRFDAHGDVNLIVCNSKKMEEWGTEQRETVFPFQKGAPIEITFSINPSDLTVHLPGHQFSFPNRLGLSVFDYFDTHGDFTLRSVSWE
Briefly: Inhibition of binding of biotinylated chicken galectin-1B to surface immobilized asialofetuin by solid phase assay. The method in brief: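 Asialofetuin was adsorbed to microtiter wells at a constant coating amount, and its N-glycans served as ligand. Biotinylated lectin at a lectin-specific concentration was added with inhibitor. IC50 (mM) was normalized to lactose, and potency was expressed relative to free lactose. Assays were run in triplicate across up to five independent series.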

The source of these data is BindingDB's records for doi:10.1016/j.bmcl.2011.11.010 (Ludwig-Maximilians-University Munich, 2011).

Structures are written as SMILES.

In the case of `OC[C@H]1O[C@@H](O[C@H]2[C@H](O)[C@@H](O)[C@H](O)O[C@@H]2CO)[C@H](O)[C@@H](O)[C@H]1O` [Lactose, anhydrous], the IC50 (as a rule, the concentration that inhibits the measured activity by half) was determined as 4 mM.
